Measured values reported in PubChem BioAssay AID617 (SRMLSC, 2007).

System: E. coli BW25113 ΔtolC growth inhibition, OD615
Experiment: E. coli ΔtolC antibacterial growth inhibition – strain BW25113 ΔtolC::kan, dose response (AID 617)
Procedure, shortened: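 Material: E. coli BW25113 ΔtolC::kan bacteria; input: inoculum from 1:1000-diluted 1.5 h subculture; medium: kanamycin-containing LB broth, 50 µg/mL; dosing: compounds in serially diluted dose-response series; incubation: 20 h exposure at 37 °C; measured by: absorbance at 615 nm; control set: chloramphenicol control, 30 µM final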

SMILES | IC50
CCOC(=O)Nc1ccc2c(c1)N(C(=O)N1CCN(C)CC1)c1ccccc1S2 | 36.9 µM
CCOC(=O)Cc1nnc2c(Nc3ccc(Cl)cc3)nc3nonc3n12 | 3.75 µM
O=C(Nc1ccc(N2CCN(C(=O)c3ccco3)CC2)c(Cl)c1)c1c(F)c(F)c(F)c(F)c1F | 3.96 µM
c1ccc(CC2CCN(c3nnnn3-c3ccccc3)CC2)cc1 | 9.95 µM
O=C(CSc1nc2ccccc2[nH]1)Nc1cc(C(F)(F)F)ccc1N1CCOCC1 | 5.96 µM
O=C(COC(=O)c1ccc(Oc2ccccc2)cc1)Nc1nnc(-c2ccccc2)o1 | 0.96 µM
CCOC(=O)c1cc2sc(C)cc2n1C(C)C(=O)OCC (stereo unspecified) | 60.6 µM
CCOc1cc(S(=O)(=O)N2CCN(Cc3ccccc3)CC2)ccc1Br | 19.3 µM
O=C1c2[nH]nc(-c3ccccc3O)c2C(c2cccc(Cl)c2)N1CC1CCCO1 (stereo unspecified) | 4.35 µM
c1ccc(CCN2CCN(c3ncnc4c3cnn4-c3ccccc3)CC2)cc1 | 10.6 µM
COc1ccc(-c2[nH]ncc2-c2cnn(-c3ccccc3)c2)c(O)c1 | 12.5 µM
CCOC(=O)Cc1csc(NC(=O)c2ccc(S(=O)(=O)N3CCCCC3)cc2)n1 | 91.3 µM
N=c1c2c(-c3ccccc3)c(-c3ccccc3)n(Cc3ccco3)c2ncn1Cc1ccco1 | 4.32 µM
CCOc1ccc2[nH]c3c(N4CCN(c5ccccn5)CC4)ncnc3c2c1 | 12.2 µM
CCc1cc(C(=O)COc2ccccc2F)c(O)cc1O | 10.8 µM
COc1ccc(NC(=O)N2CCCC(c3nc(-c4ccc(C(C)C)cc4)no3)C2)cc1 (stereo unspecified) | 16.9 µM
CC(C)(C)n1nnnc1C(c1cccs1)N1CCCc2ccccc21 (stereo unspecified) | 13.6 µM
COc1ccc2[nH]c3c(=O)n(CCCCC(=O)N4CCC(C(N)=O)CC4)c(=S)[nH]c3c2c1 | 10.7 µM
CC1=CC(C)(C)N(C(=O)CSc2nnc(-c3ccccc3)o2)c2ccc(C)cc21 | 16.3 µM
O=C(Nc1nnc(-c2ccccc2)o1)c1nc2ccccc2s1 | 1.34 µM
COc1cc(NS(=O)(=O)c2ccc(OC)c(C)c2C)c(OC)cc1Cl | 16.8 µM

SMILES | IC50
CN1C(=O)C2(OCC(COc3ccc(Cl)cc3)O2)c2ccccc21 (stereo unspecified) | 11.1 µM
Cc1cc(S(=O)(=O)N2CCN(c3ccccc3C)CC2)ccc1F | 14.6 µM
CCOC(=O)c1cc2sccc2n1Cc1ccc(C#N)cc1 | 11.1 µM
Cn1c(=O)c2c(nc(N3CCCCCC3)n2Cc2cccc3ccccc23)n(C)c1=O | 7.33 µM
O=C(Nc1cccc2cccnc12)c1ccc(Br)o1 | 10.6 µM
COc1ccccc1-c1cc(C(=O)N2CCN(c3ccccc3OC)CC2)no1 | 17.9 µM
O=C(COc1ccccc1Br)c1ccc(O)cc1O | 13.1 µM
CCOc1ccc(-c2nc(C#N)c(N3CCCCCC3)o2)cc1 | 12.7 µM
CCOC(=O)Cc1ccc(NS(=O)(=O)c2ccc(SC)cc2)cc1 | 14.7 µM
CC(C)c1ccc(OCc2ccc(C(=O)N3CCN(c4ccccn4)CC3)cc2)cc1 | 8.11 µM
Brc1ccccc1Cn1c(-c2cncs2)nc2ccccc21 | 10.6 µM
O=S(=O)(c1ccccc1)N1CCN(Cc2ccccc2C(F)(F)F)CC1 | 16.8 µM
O=C(CCCSc1nc(-c2ccco2)cc(C(F)(F)F)n1)Nc1ccc2c(c1)OCO2 | 4.61 µM
CC1(C)CC(=O)C=C(NCCN2CCN(C(=O)Nc3ccc(Cl)c(Cl)c3)CC2)C1 | 20.3 µM
Cc1ccc2c(c1)c(C)c(C)n2CC(O)Cn1nc(C)c(Br)c1C (stereo unspecified) | 11.8 µM
CCCn1c(CN(Cc2ccccc2)Cc2ccccc2)nc2c1c(=O)n(C)c(=O)n2C | 7.19 µM
CSc1ccc(S(=O)(=O)Nc2ccc(N3CCOCC3)c(Cl)c2)cc1 | 6.56 µM
Clc1ccc(OCc2nn3c(C4CCCCC4)nnc3s2)cc1 | 9.82 µM
Cc1cccc(C)c1NC(=O)C(c1cccs1)N(Cc1ccco1)C(=O)Cn1nnc2ccccc21 (stereo unspecified) | 29.3 µM
Brc1cccc(-c2n[nH]c(-c3ccccc3)n2)c1 | 23.8 µM
COc1cc2c(C#N)c(N3CCc4ccccc4C3)nc(N)c2c(N)n1 | 23.5 µM

SMILES | IC50
CNc1nc(Nc2ccc(C(C)=O)cc2)nc(OC(C(F)(F)F)C(F)(F)F)n1 | 20.1 µM
COc1ccc(/C=N/n2c(SC)nnc2-c2ccccc2)cc1C | 16.5 µM
Cc1cccc(OCCCCc2c(C)n[nH]c2C)c1C | 1.56 µM
O=C(CSc1ncc(-c2ccc(F)cc2)n1Cc1ccco1)Nc1ccc2c(c1)OCO2 | 7.29 µM
CCCCOn1c(C)c(C(=O)OCC)c2c3nonc3ccc21 | 18.4 µM
O=C(Nc1ccc(Cl)cc1)N1CCC(c2nc(-c3cccs3)no2)CC1 | 6.4 µM
Cc1ccsc1C(=O)Nc1nnc(-c2ccco2)o1 | 3.92 µM
Cc1nn(-c2ccccc2)c2sc(C(=O)N(CC(=O)NC(C)(C)C)Cc3ccco3)cc12 | 24.2 µM
O=C(CSc1n[nH]c(-c2ccco2)n1)N1c2ccccc2Sc2ccccc21 | 9.51 µM
CCc1cc2c3c(c(=O)oc2cc1O)CCCC3 | 33 µM
O=C(CSc1nc2nc(-c3cccs3)cc(C(F)(F)F)c2c(=O)[nH]1)NCc1ccco1 | 5.53 µM
CC(O)c1c(OCc2ccccc2)ncnc1OCc1ccccc1 (stereo unspecified) | 10.7 µM
CC(C)(C)N1C(=O)Cc2c1nc(N)c1c(N)nc(N3CCCCC3CO)c(C#N)c21 (stereo unspecified) | 6.59 µM
CCn1c(SCC(=O)Nc2nc(-c3ccccc3)cs2)nnc1-c1ccccc1O | 6.69 µM
CN1CCN(CC(=O)N2CCn3c4c(c5cc(C6CCCCC6)ccc53)CCCC42)CC1 (stereo unspecified) | 66.7 µM
Cc1ccc2cc(C(c3nnnn3C3CCCC3)N(Cc3cccnc3)Cc3ccco3)c(=O)[nH]c2c1 (stereo unspecified) | 13.7 µM
O=C(CC1CCCCC1)c1c(O)c2ccccc2oc1=O | 1.72 µM
CCOC(=O)C1=C(N)OC2=C(C(=O)CCC2)C12C(=O)N1c3c(ccc(C)c32)C(C)=CC1(C)C (stereo unspecified) | 13.8 µM
C=C(C)COc1ccc(-c2[nH]ncc2Oc2cccc(OC)c2)c(O)c1 | 6 µM
O=C(O)c1cc(Cl)c2ccccc2c1O | 10.1 µM
C=C(C)COc1ccc(-c2n[nH]c(C)c2-c2ccccc2)c(O)c1 | 8.47 µM

SMILES | IC50
N=C(N)c1c(O)n(C2CCCCC2)c(=O)n(C2CCCCC2)c1=O | 5.79 µM
CC(C)Cc1cc(C(=O)Nc2sc3c(c2C#N)CCCC3)no1 | 8.44 µM
COc1ccc(-c2noc(C)c2-c2ccc3ccccc3n2)c(O)c1 | 8.91 µM
CCOC(=O)C1CCN(c2nc3cc(OC)ccc3cc2C#N)CC1 | 14.9 µM
COc1c(C)cc(Br)cc1C(=O)Nc1cccc(NC(=O)c2ccco2)c1 | 7.48 µM
CCc1nnc(NC(=O)c2cccc(C(=O)Nc3nnc(CC)s3)n2)s1 | 2.16 µM
O=C(Nc1cccc(Br)c1)c1cc2ccccc2o1 | 0.98 µM
N#Cc1nc(COc2ccc(-c3ccccc3)cc2)oc1NCc1cccnc1 | 8.6 µM
CCOCCn1c(CN(Cc2ccccc2)Cc2ccccc2)nc2c1c(=O)n(C)c(=O)n2C | 13.2 µM
CC1CCCC(C)N1C(=O)CN1CCN(c2nc(-c3ccc(F)cc3)cs2)CC1 (stereo unspecified) | 12 µM
Cn1c(C(=O)N2CCN(c3cccc(C(F)(F)F)c3)CC2)cc2sccc21 | 15.4 µM
O=C(c1cc2nc(-c3ccco3)cc(C(F)(F)F)n2n1)N1CCN(c2ccccc2)CC1 | 10.3 µM
Cc1ccccc1-c1nc(CN2CCC(C(=O)NCCC3=CCCCC3)CC2)c(C)o1 | 13.9 µM
Oc1c(CN2CCCCC2)cc(Br)c2cccnc12 | 4.8 µM
COc1ccc(C2CC(c3ccccc3)n3nc(NC(=O)c4cccs4)nc3N2)cc1 (stereo unspecified) | 8.18 µM
Cc1ccc(O)c(-c2cc3ccccc3[nH]2)c1 | 11.7 µM
CCOC(=O)c1ccccc1NC(=O)C(C)Oc1ccccc1 (stereo unspecified) | 30.3 µM
CCOC(=O)c1c(C)c(C(=O)Nc2cc(OC)ccc2OC)c(C)n1CC | 24.3 µM
